How the values were obtained:
Assay type in all cases: cell-based
[1] = biological target: Histamine H4 receptor (Homo sapiens, UniProt Q9H3N8); assay: Displacement of [3H]histamine from human H4 receptor expressed in HEK293 cells after 1 to 1.5 hrs by scintillation counting
[2] = biological target: Histamine H3 receptor (Homo sapiens, UniProt Q9Y5N1); assay: Displacement of [3H]histamine from human H3 receptor expressed in HEK293 cells after 1 to 1.5 hrs by scintillation counting
[3] = biological target: Histamine H4 receptor (Homo sapiens, UniProt Q9H3N8, E182Q); assay: Displacement of [3H]JNJ7777120 from human H4 receptor E5.46Q mutant expressed in HEK293 cells after 1 to 1.5 hrs by scintillation counting
How it was run: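 HEK293T cells transiently transfected (PEI method) with human H4R E5.46Q cDNA, membranes harvested 2 days later. Crude membranes in 50 mM Tris-HCl pH 7.4 with ~10 nM [3H]JNJ-7777120 and compound at 1 pM to 0.1 mM, room temperature, shaking. Separation by filtration on PEI-presoaked GF/C, ice-cold Tris washes. pKi as mean ± SEM of at least three experiments run in triplicate.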

[4] = biological target: Histamine H4 receptor (Homo sapiens, UniProt Q9H3N8, T178A); assay: Displacement of [3H]histamine from human H4 receptor T5.42A mutant expressed in HEK293 cells after 1 to 1.5 hrs by scintillation counting
[5] = biological target: Histamine H4 receptor (Homo sapiens, UniProt Q9H3N8, Q347L); assay: Displacement of [3H]histamine from human H4 receptor Q7.42L mutant expressed in HEK293 cells after 1 to 1.5 hrs by scintillation counting
[6] = biological target: Histamine H4 receptor (Homo sapiens, UniProt Q9H3N8, V102A); assay: Displacement of [3H]histamine from human H4 receptor V3.40A mutant expressed in HEK293 cells after 1 to 1.5 hrs by scintillation counting
[7] = biological target: Histamine H4 receptor (Homo sapiens, UniProt Q9H3N8, N147Y); assay: Displacement of [3H]histamine from human H4 receptor N4.57Y mutant expressed in HEK293 cells after 1 to 1.5 hrs by scintillation counting
[8] = biological target: Histamine H4 receptor (Homo sapiens, UniProt Q9H3N8, T323M); assay: Displacement of [3H]histamine from human H4 receptor T6.55M mutant expressed in HEK293 cells after 1 to 1.5 hrs by scintillation counting
Histamine H4 receptor (Homo sapiens, UniProt Q9H3N8, T323M), sequence (Q9H3N8 whole entry T323M): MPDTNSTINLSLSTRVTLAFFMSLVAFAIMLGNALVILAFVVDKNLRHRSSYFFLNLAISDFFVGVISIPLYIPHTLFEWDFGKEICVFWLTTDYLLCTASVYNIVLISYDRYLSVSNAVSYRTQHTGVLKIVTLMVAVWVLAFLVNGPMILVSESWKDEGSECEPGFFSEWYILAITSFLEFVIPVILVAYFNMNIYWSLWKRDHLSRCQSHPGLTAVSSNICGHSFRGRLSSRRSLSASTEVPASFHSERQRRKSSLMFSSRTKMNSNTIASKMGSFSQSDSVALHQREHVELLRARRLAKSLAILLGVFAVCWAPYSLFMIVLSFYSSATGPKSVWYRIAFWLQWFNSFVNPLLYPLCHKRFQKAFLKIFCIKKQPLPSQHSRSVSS

Histamine H3 receptor, sequence (Q9Y5N1 whole entry): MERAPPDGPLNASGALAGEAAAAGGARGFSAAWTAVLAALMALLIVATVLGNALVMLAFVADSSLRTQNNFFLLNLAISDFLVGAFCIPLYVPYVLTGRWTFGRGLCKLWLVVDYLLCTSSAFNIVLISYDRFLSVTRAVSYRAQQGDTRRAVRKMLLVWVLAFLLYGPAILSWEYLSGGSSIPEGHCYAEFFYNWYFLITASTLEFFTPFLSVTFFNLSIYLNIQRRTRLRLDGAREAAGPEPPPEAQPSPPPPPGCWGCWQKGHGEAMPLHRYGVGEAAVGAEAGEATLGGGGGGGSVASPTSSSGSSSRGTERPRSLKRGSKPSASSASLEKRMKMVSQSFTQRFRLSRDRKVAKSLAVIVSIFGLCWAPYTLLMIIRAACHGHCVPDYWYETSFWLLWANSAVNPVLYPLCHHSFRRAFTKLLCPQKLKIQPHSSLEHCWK
Histamine H4 receptor (Homo sapiens, UniProt Q9H3N8, V102A), sequence (Q9H3N8 whole entry V102A): as the sequence (Q9H3N8 whole entry T323M) above, with V102A, M323T counted along it
Histamine H4 receptor (Homo sapiens, UniProt Q9H3N8, E182Q), sequence (Q9H3N8 whole entry E182Q): as the sequence (Q9H3N8 whole entry T323M) above, with E182Q, M323T counted along it
Histamine H4 receptor (Homo sapiens, UniProt Q9H3N8, T178A), sequence (Q9H3N8 whole entry T178A): as the sequence (Q9H3N8 whole entry T323M) above, with T178A, M323T counted along it
Histamine H4 receptor (Homo sapiens, UniProt Q9H3N8, N147Y), sequence (Q9H3N8 whole entry N147Y): as the sequence (Q9H3N8 whole entry T323M) above, with N147Y, M323T counted along it
Histamine H4 receptor (Homo sapiens, UniProt Q9H3N8, Q347L), sequence (Q9H3N8 whole entry Q347L): as the sequence (Q9H3N8 whole entry T323M) above, with M323T, Q347L counted along it

| Ki [1] [nM] | Ki [2] [nM] | Structure (SMILES) | other results |
| --- | --- | --- | --- |
| 75.9 | 9.77 | c1ccc(CN/C(=N/C2CCCCC2)SCCCc2c[nH]cn2)cc1 |  |
| 148 | 1.02 | Clc1ccc(C/N=C(/NC2CCCCC2)SCCCc2c[nH]cn2)cc1Cl |  |
| 126 | 1.62 | N#Cc1ccc(C/N=C(/NC2CCCCC2)SCCCc2c[nH]cn2)cc1 |  |
| 135 | 1.15 | O=[N+]([O-])c1ccc(C/N=C(/NC2CCCCC2)SCCCc2c[nH]cn2)cc1 |  |
| 47.9 | 1.05 | Clc1ccc(CN=C(NC2CCCCC2)SCCCc2cnc[nH]2)cc1 | Ki [3]: 158 nM; Ki [4]: 12.6 nM; Ki [5]: 12.6 nM; Ki [6]: 63.1 nM; Ki [7]: 316 nM; Ki [8]: 12.6 nM |

Continued, compound first:

| Structure (SMILES) | Ki [1] [nM] | Ki [2] [nM] | other results |
| --- | --- | --- | --- |
| c1ccc(CN/C(=N/C2CCCC2)SCCCc2c[nH]cn2)cc1 | 42.7 | 42.7 |  |
| CCCCN/C(=N/C1CCCC1)SCCCc1c[nH]cn1 | 16.2 | 46.8 |  |
| CCCCN/C(=N/Cc1ccc(Cl)cc1)SCCCc1c[nH]cn1 | 89.1 | 4.9 |  |
| Clc1ccc(C/N=C(/NCc2ccccc2)SCCCc2c[nH]cn2)cc1 | 229 | 17 |  |
| Clc1ccc(C/N=C(/NCc2ccccc2)SCCCc2c[nH]cn2)cc1Cl | 380 | 32.4 |  |
| c1nc(CCCS/C(=N\C2CCCC2)NC2CCCCC2)c[nH]1 | 31.6 | 18.6 |  |
| CC(C)(C)N/C(=N/C1CCCC1)SCCCc1c[nH]cn1 | 29.5 | 67.6 |  |
| CCCCN/C(=N/Cc1ccc(Cl)c(Cl)c1)SCCCc1c[nH]cn1 | 89.1 | 4.68 |  |
| NC(=NCc1ccc(Cl)cc1)SCCCc1cnc[nH]1 [CLOBENPROPIT] |  |  | Ki [3]: 50.1 nM; Ki [4]: 2.51 nM; Ki [5]: 1 nM; Ki [6]: 10 nM; Ki [7]: 15.8 nM; Ki [8]: 1.58 nM |

From ChEMBL document CHEMBL1921707 (J Med Chem, 2011)
